Laboratory results as given in ChEMBL document CHEMBL4138248, “Discovery of naphtho[1,2-d]oxazole derivatives as potential anti-HCV agents through inducing heme oxygenase-1 expression” (Eur J Med Chem, 2018).
The source made the active and inactive calls. No cut-off for these calls is given here.

Tests used:
[1] = biological target: T1, Heme oxygenase 1 (Homo sapiens) (UniProt P09601); test: Induction of HO-1-mediated IFN-alpha-5 mRNA expression in human Ava5 cells after 3 days by RT-qPCR method; format: cell-based
T1 sequence (whole entry): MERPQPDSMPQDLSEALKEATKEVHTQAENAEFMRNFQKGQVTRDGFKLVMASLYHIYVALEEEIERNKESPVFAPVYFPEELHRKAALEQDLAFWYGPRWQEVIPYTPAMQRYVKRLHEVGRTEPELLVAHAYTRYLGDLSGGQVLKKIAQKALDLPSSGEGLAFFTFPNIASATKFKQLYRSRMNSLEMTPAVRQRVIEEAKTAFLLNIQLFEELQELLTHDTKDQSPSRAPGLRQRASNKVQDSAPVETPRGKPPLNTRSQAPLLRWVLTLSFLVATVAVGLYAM
Outline: (§1)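 Ava5 cells were treated for 3 days at the indicated concentrations. Target mRNAs were measured by RT-qPCR with specific primers and normalized to endogenous gapdh. Results are relative to DMSO-treated cells.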

[2] = biological target: T1, Heme oxygenase 1 (Homo sapiens); test: Induction of HO-1-mediated IFN-alpha-2 mRNA expression in human Ava5 cells after 3 days by RT-qPCR method; format: cell-based; outline: as §1
[3] = test system: Hepatitis C virus; test: Antiviral activity against HCV infected in human Ava5 cells assessed as inhibition of viral RNA replication at 20 uM after 3 days by RT-qPCR method relative to control; format: functional, Hepacivirus hominis; details: Ava5, 72 h
Outline: (§2)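 Ava5 replicon cells were exposed to 5 or 20 μM for 3 days, starting from 10 mM DMSO stocks diluted in medium. HCV RNA was quantified by RT-qPCR against gapdh and expressed as % inhibition relative to untreated control. Ribavirin was the reference drug. Mean ± SD of three independent experiments.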

[4] = test system: Hepatitis C virus; test: Antiviral activity against HCV JFH-1 infected in human Huh7.5 cells assessed as inhibition of viral RNA replication after 3 days by RT-qPCR method; format: functional, organism-based; details: Hepacivirus hominis
[5] = Selectivity index, ratio of CC50 for human Ava5 cells to IC50 for HCV; format: toxicity; details: read-out: Ratio CC50/IC50
Outline: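 SI = CC50/IC50. CC50 comes from 72 h XTT in […] Ava5 cells. IC50 is the concentration giving 50% inhibition of HCV, measured by RT-qPCR after 3 days in Ava5 cells.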

[6] = test system: Hepatitis C virus; test: (§3) Antiviral activity against HCV infected in human Ava5 cells assessed as inhibition of viral RNA replication after 3 days by RT-qPCR method; format: functional, organism-based, Hepacivirus hominis; details: Ava5, 72 h
Outline: (§4)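 Ava5 cells (Huh-7 hepatoma cells carrying an HCV replicon, grown in DMEM/10% FBS with 1 mg·mL⁻¹ G418) were treated for 3 days with a range of concentrations. HCV RNA was measured by RT-qPCR and normalized to cellular gapdh mRNA. Values are mean ± SD of three independent experiments, each in triplicate.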

[7] = biological target: T1, Heme oxygenase 1 (Homo sapiens); test: Induction of HO-1-mediated OAS1 mRNA expression in human Ava5 cells after 3 days by RT-qPCR method; format: cell-based; outline: as §1
[8] = species: Homo sapiens; test: Downregulation of bach-1 protein expression in human Ava5 cells after 3 days by Western blot method; format: functional, cell-based
Outline: (§5)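 Ava5 cells were treated for 3 days at the indicated concentrations. Whole-cell lysates were immunoblotted with anti-Nrf2, anti-Keap-1, anti-bach1 and anti-GAPDH.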

[9] = test system: Hepatitis C virus; test: Potency index, ratio of ribavirin IC50 to test compound IC50 for HCV; format: functional, Hepacivirus hominis
[10] = biological target: T1, Heme oxygenase 1 (Homo sapiens); test: Induction of HO-1-mediated IFN-alpha-17 mRNA expression in human Ava5 cells after 3 days by RT-qPCR method; format: cell-based; outline: as §1
[11] = Cytotoxicity against human Ava5 cells assessed as cell viability at 200 uM after 72 hrs by XTT assay relative to control; format: cell-based; details: read-out: Activity
Outline: (§6)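 XTT viability assay run alongside the antiviral assays. Ava5 cells were plated at 5×10^3 per well and exposed to 20 or 200 μM for 72 h at 37 °C in humidified 5% CO₂. Viability is expressed as % of untreated cells.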

[12] = test system: Hepatitis C virus; test: Antiviral activity against HCV infected in human Ava5 cells assessed as inhibition of viral RNA replication at 5 uM after 3 days by RT-qPCR method relative to control; format: functional, Hepacivirus hominis; details: Ava5, 72 h; outline: as §2
[13] = biological target: T1, Heme oxygenase 1 (Homo sapiens); test: Induction of HO-1-mediated reduction on HCV NS3/4A protease activity in human Huh-7 cells transfected with pEG(DE4AB)SEAP/pNS3/4A after 3 days; format: cell-based
Outline: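 Huh-7 cells were co-transfected with the pEG(DE4AB)SEAP reporter and the NS3/4A expression plasmid pNS3/4A, then treated for 3 days. Secreted SEAP activity reports protease activity and is expressed as fold of untreated control (set to 1). Mean ± SD, n=3.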

[14] = Cytotoxicity against human Ava5 cells assessed as cell viability at 20 uM after 72 hrs by XTT assay relative to control; format: cell-based; details: read-out: Activity; outline: as §6
[15] = test system: Hepatitis C virus; test: as §3; format: functional, organism-based, Hepacivirus hominis; outline: as §4
[16] = species: Homo sapiens; test: Effect on Nrf2 protein expression in human Ava5 cells at 0.5 to 1 uM after 3 days by Western blot method; format: functional, cell-based; outline: as §5
[17] = biological target: T1, Heme oxygenase 1 (Homo sapiens); test: Induction of HO-1-mediated OAS3 mRNA expression in human Ava5 cells after 3 days by RT-qPCR method; format: cell-based; outline: as §1
[18] = biological target: T1, Heme oxygenase 1 (Homo sapiens); test: Induction of HO-1-mediated PKR mRNA expression in human Ava5 cells after 3 days by RT-qPCR method; format: cell-based; outline: as §1
[19] = species: Homo sapiens; test: Upregulation of HO-1 protein expression in human Ava5 cells after 3 days by Western blot method; format: functional, cell-based
Outline: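 Ava5 cells were treated for 3 days at the indicated concentrations. Lysates (10 µg protein, 10% SDS-PAGE, PVDF) were probed with anti-HO-1 and anti-GAPDH.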

- Activity [1]: Dose-dependent effect
- Activity [2]: Dose-dependent effect
- IC50 [6]: 630 nM
- Activity [7]: Dose-dependent effect
- Activity [10]: Dose-dependent effect
- Activity [13]: Dose-dependent effect
- IC50 ([15]; Ava5, 72 h): 820 nM
- Activity [17]: Dose-dependent effect
- Activity [18]: Dose-dependent effect
SMILES: COc1ccc(Nc2cc3oc(-c4ccco4)nc3c3ccccc23)cc1
- inhibition at 20 µM [3]: 94.6%
- inhibition [4]: Dose-dependent effect
- selectivity ratio [5]: 229
- Activity [8]: Dose-dependent effect
- Ratio IC50 [9]: 21
- viability at 72 h, 200 µM [11]: 32.3%
- inhibition at 5 µM [12]: 92.1%
- viability at 72 h, 20 µM [14]: 89.5%
- inhibition ([15]; Hepacivirus hominis): Dose-dependent effect
- Activity [16]: inactive
- Activity [19]: Dose-dependent effect
